Assay results from ChEMBL document CHEMBL1135621, “Development of novel EDG3 antagonists using a 3D database search and their structure-activity relationships” (J Med Chem, 2002).

Molecular target: Sphingosine 1-phosphate receptor 3 (Homo sapiens) (UniProt Q99500)
Experiment: Inhibitory effect towards Sphingosine 1-phosphate receptor Edg-3 (EDG3)
Set-up: concentration or dose not given beside the values
Conditions: concentration not given here
How it was run: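 Hela cells transfected with human EDG3 cDNA, seeded in DMEM/10% FBS for 24 h at 37 °C, then in MEM for 24 h. Cells are loaded with 5 µM Calcium Green-1 AM in D-PBS(+) for 60 min, given 10 µM test compound for 5 min, then challenged with 1 µM S1P. Fluorescence (ex 485/em 535 nm) is read every 3 s for 30 s. Inhibition (%) is the RFU difference versus the 0.1% DMSO control, averaged over triplicate wells, run on three separate days.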

Chain of Sphingosine 1-phosphate receptor 3 (Homo sapiens) (Q99500 whole entry): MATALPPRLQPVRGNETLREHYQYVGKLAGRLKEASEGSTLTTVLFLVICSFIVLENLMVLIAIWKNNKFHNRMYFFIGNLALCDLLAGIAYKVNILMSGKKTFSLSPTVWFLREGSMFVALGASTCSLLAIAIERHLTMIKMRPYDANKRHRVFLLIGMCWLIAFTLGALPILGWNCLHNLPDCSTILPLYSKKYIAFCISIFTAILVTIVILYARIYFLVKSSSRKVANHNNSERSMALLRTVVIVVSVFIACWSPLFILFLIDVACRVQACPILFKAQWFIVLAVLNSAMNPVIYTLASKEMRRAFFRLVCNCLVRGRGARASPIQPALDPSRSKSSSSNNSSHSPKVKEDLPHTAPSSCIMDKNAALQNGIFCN

Row | Structure (SMILES) | inhibition [%]
1 | CCCCCCCCCCCCC1NC(C(=O)O)CS1 (stereo not drawn) | 15.9
2 | CCCCCCCCCCCCCC1NC(C(=O)O)CCS1 (stereo not drawn) | 5.9
3 | CCCCCCCCCCCCC1NC(C(=O)O)CCS1 (stereo not drawn) | 0.3
4 | CCCCCCCCCCC1NC(C(=O)O)CS1 (stereo not drawn) | 26.4
5 | CCCCCCCCCCC1NC(C(=O)O)CCS1 (stereo not drawn) | 9.3
6 | CCCCCCCCCC1NC(C(=O)O)CCS1 (stereo not drawn) | 6.9
7 | CCCCCCCCCCCC1NC(C(=O)O)CCS1 (stereo not drawn) | 9.4
8 | CCCCCCCCCCCCCC1NC(C(=O)O)CS1 (stereo not drawn) | 6.6
9 | CCCCCCCCCCC[C@H]1N[C@H](C(=O)O)CS1 | 37.6

Second part, the compound after the results:

Row | inhibition [%] | Structure (SMILES)
10 | 0 | CCCCCCC1NC(C(=O)O)CS1 (stereo not drawn)
11 | 9.9 | CCCCCc1cccc(C2N[C@H](C(=O)O)CS2)c1 (stereo partly drawn)
12 | 42.9 | CCCCCCCc1ccc(C2N[C@H](C(=O)O)CS2)cc1 (stereo partly drawn)
13 | 14.8 | CCCCCCCCCC1NC(C(=O)O)CS1 (stereo not drawn)
14 | 21.9 | CCCCCCCCCc1ccc(C2N[C@H](C(=O)O)CS2)cc1 (stereo partly drawn)
15 | 37.2 | CCCCCCCCCc1cccc(C2N[C@H](C(=O)O)CS2)c1 (stereo partly drawn)
16 | 13 | CCCCCc1ccc(C2N[C@H](C(=O)O)CS2)cc1 (stereo partly drawn)
17 | 34.5 | CCCCCCCCCC[C@H]1N[C@H](C(=O)O)CS1
18 | 43.4 | CCCCCCCc1cccc(C2N[C@H](C(=O)O)CS2)c1 (stereo partly drawn)
